Assay results from ChEMBL document CHEMBL1121448, “Adrenergic receptor agonists. Benzofuranylethanolamines” (1980).

Columns and labels:
[1] = molecular target: Beta-2 adrenergic receptor (Homo sapiens) (UniProt P07550); experiment: Tested for agonistic effect on peripheral vascular resistance (PR) against beta 2 adrenergic receptor in cat; type: functional; details: Felis catus; target entry is the homologue from another species
Outline: (§1)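 Reserpinized, bilaterally vagotomized cats, pentobarbital-anesthetized (30 mg/kg ip, then 0.1 (mg/min)/kg infusion), artificially ventilated. Heart rate was recorded by cardiotachograph from carotid pressure. Hind-leg vascular resistance was read as perfusion pressure under constant-flow autoperfusion. Test compound was infused iv into the femoral vein for 10 min at 1.0 mL/min, in five stepwise raised concentrations.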

[2] = molecular target: Beta-1 adrenergic receptor (Homo sapiens) (UniProt P08588); experiment: Tested for antagonistic effect on heart rate against beta-1 adrenergic receptor in cat; type: functional, tissue-based; details: Felis catus, target entry is the homologue from another species; outline: as §1
Beta-1 adrenergic receptor (Homo sapiens), sequence (P08588 whole entry, looked up): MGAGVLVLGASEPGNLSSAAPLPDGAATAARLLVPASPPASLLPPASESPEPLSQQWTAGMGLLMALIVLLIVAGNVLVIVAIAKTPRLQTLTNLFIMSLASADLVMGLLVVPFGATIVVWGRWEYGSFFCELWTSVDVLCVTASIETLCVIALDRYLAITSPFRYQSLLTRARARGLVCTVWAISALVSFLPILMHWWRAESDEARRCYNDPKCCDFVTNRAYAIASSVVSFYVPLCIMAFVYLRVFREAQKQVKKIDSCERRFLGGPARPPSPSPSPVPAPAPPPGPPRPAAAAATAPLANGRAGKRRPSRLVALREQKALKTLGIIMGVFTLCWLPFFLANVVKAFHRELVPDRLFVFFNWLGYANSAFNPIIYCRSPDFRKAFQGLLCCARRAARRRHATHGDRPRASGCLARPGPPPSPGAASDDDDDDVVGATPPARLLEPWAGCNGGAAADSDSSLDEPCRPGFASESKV

[3] = molecular target: Beta-1 adrenergic receptor (Homo sapiens) (UniProt P08588); experiment: Tested for agonistic effect on heart rate against beta-1 adrenergic receptor in cat; type: functional, tissue-based; details: Felis catus, target entry is the homologue from another species; outline: as §1
Felis catus = organism: Felis catus; experiment: Intrinsic activity as percentage of heart rate (HR max) in cat was determined; type: functional; outline: as §1
[4] = molecular target: Beta-2 adrenergic receptor (Homo sapiens) (UniProt P07550); experiment: Tested for agonistic effect on peripheral vascular resistance (PR) against beta-2 adrenergic receptor in cat; type: functional; details: Felis catus; target entry is the homologue from another species; outline: as §1

Beta-2 adrenergic receptor (Homo sapiens), sequence (P07550 whole entry, looked up, the tested form may be a part): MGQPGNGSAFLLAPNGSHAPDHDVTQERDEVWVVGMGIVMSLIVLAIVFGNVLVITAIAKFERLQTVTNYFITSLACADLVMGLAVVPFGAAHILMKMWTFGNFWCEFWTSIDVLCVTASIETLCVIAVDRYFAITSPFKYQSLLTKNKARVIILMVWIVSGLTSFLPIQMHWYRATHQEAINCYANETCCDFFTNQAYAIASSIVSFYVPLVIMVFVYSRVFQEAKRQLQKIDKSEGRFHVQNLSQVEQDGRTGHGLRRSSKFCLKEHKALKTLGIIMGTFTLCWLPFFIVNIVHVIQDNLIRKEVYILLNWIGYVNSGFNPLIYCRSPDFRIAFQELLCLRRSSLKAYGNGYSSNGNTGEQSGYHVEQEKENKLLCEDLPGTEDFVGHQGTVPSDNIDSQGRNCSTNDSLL

Row | Structure (SMILES) | KB [1] | KB [2] | KA [3] | HR (Felis catus) | KB [4]
1 | CC(C)NCC(O)c1cc2ccc(O)cc2o1 (stereo not given) | 4.73 µM/kg | 4.8 µM/kg | 1.65 µM/kg | 27% | 
2 | CC(C)NC[C@H](O)COc1ccc(O)cc1 [PRENALTEROL] |  |  | 0.025 µM/kg | 80% | 
3 | CC(C)NCC(O)c1cc2cc(O)ccc2o1 (stereo not given) |  | 0.34 µM/kg | 0.21 µM/kg | 80% | 1.12 µM/kg
